Screening results from PubChem.
HSF-1 act – increases HSF-1 driven luciferase reporter signal | NIH3T3-HGL HSF-1 luciferase reporter, MG132, 8 h; 100% = twice DMSO control signal | AID 504408 | hit rate 1.7% among 300,000 | activation, % at 9 µM;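 active means mean replicate activation of at least 50% with a set share of replicates each reaching 50%; inconclusive means only one of those two conditions met; inactive means mean below 50% and too few replicates reaching it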;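 further: 0% = median of the neutral control wells and 100% = twice that signal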
SR-BI DiI-HDL act – enhances SR-BI lipid uptake from DiI-HDL | CHO ldlA[mSR-BI] cells, DiI-HDL uptake fluorescence, 3 h; 100 = double the neutral-control signal | activation, % at 12.5 µM | hit rate 0.096% among 320,000;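 active means mean replicate activation of at least 60% and every replicate at or above 60%; inconclusive means mean or all-replicate condition met, but not both; inactive means mean below 60% and not all replicates reaching 60%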;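 further: 0% = median plate neutral-control signal and 100% = twice that signal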
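Test system: SR-BI-overexpressing, LDLR-lacking CHO cells. Measured by: DiI fluorescence, bottom read. Medium: Ham's F12 with 0.5% BSA, HEPES 25 mM, pH 7.4. Timing: 3 h uptake period with compound, 37 °C.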
Wnt bcat act – activates Wnt/beta-catenin signaling in a reporter cell assay. activator, plate reader. activation, % at 9.35 µM. hit rate 1.2% among 300,000; in the data active means activation above about 30%, passing the limit was not always enough; inconclusive means no clear call, values can overlap the other calls;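 further: 0% = neutral control wells and 100% = positive control wells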
SR-BI DiI inh – blocks mouse SR-BI lipid uptake from DiI-HDL; Q61009; ldlA[mSR-BI] CHO cells, DiI-HDL uptake fluorescence, 3 h; inhibition, % at 12.5 µM; hit rate 0.96% among 320,000;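 active means mean replicate inhibition of at least 70% and a set share of replicates each scoring 70 or more; inconclusive means meets just one of the two criteria; inactive means fails both criteria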;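 further: 0% = median of neutral control wells and 100% = median of positive control wells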
Target sequence (Q61009 whole entry, looked up): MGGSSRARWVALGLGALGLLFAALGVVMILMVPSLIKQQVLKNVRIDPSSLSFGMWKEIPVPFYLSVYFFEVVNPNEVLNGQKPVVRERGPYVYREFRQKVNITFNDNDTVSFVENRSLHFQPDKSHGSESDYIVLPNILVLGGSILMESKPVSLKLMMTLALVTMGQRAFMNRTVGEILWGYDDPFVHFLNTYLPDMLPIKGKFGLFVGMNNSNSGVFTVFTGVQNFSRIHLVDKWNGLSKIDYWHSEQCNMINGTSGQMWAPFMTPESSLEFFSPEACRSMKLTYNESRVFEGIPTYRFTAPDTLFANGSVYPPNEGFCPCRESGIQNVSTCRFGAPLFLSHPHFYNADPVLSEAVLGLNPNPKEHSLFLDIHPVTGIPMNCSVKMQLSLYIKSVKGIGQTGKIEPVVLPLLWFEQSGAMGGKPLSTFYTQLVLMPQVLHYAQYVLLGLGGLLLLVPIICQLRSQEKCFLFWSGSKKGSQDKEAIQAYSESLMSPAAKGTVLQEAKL
MITF TRPM1 HTS – MITF TRPM1 promoter activation in melanoma cells | SK-MEL-5 TRPM1-promoter luciferase, 24 h; % of positive control, neutral wells = 0 | activation, % at 12.5 µM | hit rate 0.75% among 300,000;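 active means mean activation of at least 80% with every replicate also reaching 80%; inconclusive means mean reaches 80% but some replicate falls short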;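 further: 0% = neutral control wells and 100% = parthenolide positive control wells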
An asterisk follows results filed as active; ? = inconclusive; . = no result shown. In the library only some 3.6% were active in any assay of this set; here they are far more common.

SMILES | HSF-1 act | SR-BI DiI-HDL act | Wnt bcat act | SR-BI DiI inh | MITF TRPM1 HTS
CC(C)(C)C(=O)OCc1nc(-c2ccc(F)cc2)cs1 | 20 | 13 | 0 | -13 | 110*
CC(C)(C)n1nnnc1C(c1cc2ccccc2o1)N(CCC#N)Cc1ccccc1 (configuration not stated) | . | . | -5 | . | .
CCOc1cc(N2CCOCC2)c(OCC)cc1NC(=O)CCS(=O)(=O)c1ccc(Cl)cc1 | 75* | 1 | 1 | -1 | .
O=C(Nc1ccc(Cl)cc1)C1=Cc2cc(Cl)ccc2OC1 | -9 | 31 | . | -31 | 6
Cn1c(NC(=O)/C=C/c2ccc(Cl)c(Cl)c2)cc(=O)n(C)c1=O | 56* | -2 | . | 2 | 53
CC(C)c1cc(-c2cc(-c3ccccc3)on2)nc(NC2CCCC2)n1 | 10 | -75 | -10 | 75* | 8
C[C@H](CO)N1C[C@H](C)[C@@H](CN(C)S(=O)(=O)c2cn(C)cn2)Oc2ncc(Br)cc2C1=O | . | . | 0 | . | .
O=C(NNC(=O)C12CC3CC(CC(C3)C1)C2)c1ccccn1 | 3 | 25 | 6 | -25 | .
Cc1nc(-c2noc(-c3cccc(Cl)c3)n2)c(C(F)(F)F)o1 | 22 | -15 | 27 | 15 | .
COc1ccccc1/C=C/C(=O)Nc1cccc(S(=O)(=O)N2CCOCC2)c1 | . | -85 | 3 | 85* | 14
CC(=O)Nc1cccc(-c2cn3ccc(C)cc3n2)c1 | 47 | -17 | . | 17 | 25
O=C(Nc1cccc(S(=O)(=O)N2CCCC2)c1)[C@H]1C[C@H](O)[C@@H](CO)O1 | . | . | 3 | . | .
Cc1ccccc1-c1ccc2c(c1)O[C@@H](CN(C)C(=O)Nc1ccc(C(F)(F)F)cc1)[C@H](C)CN([C@@H](C)CO)S2(=O)=O | . | . | -3 | . | .
c1coc(-c2nc3c4ccccc4ccn3c2Cc2ccsc2)c1 | . | . | 10 | . | .
O=C(Nc1ccc(NC(=O)C23CC4CC(CC(C4)C2)C3)cn1)c1ccco1 | 20 | 0 | . | 0 | 96*
Cc1nc(-c2ccccn2)sc1C(=O)Nc1ccc(F)cc1 | 27 | . | . | . | .
COc1cc(NC(=O)c2ccccc2)c(OC)cc1NC(=O)CN1C(=O)NC2(CCCCC2)C1=O | . | -77 | -2 | 77* | -22
CCOc1cc(N2CCOCC2)c(OCC)cc1NC(=O)Cc1cccc2ccccc12 | 121* | -22 | 0 | 22 | -5
N#Cc1c(C(F)(F)F)cc(-c2ccccc2)nc1SCC(=O)Nc1sc2c(c1C#N)CCC2 | -17 | -106 | . | 106* | 1
COc1ccc2c(c1)CC/C(=C\C=C\c1ccccc1)C2=O | 24 | -10 | 31* | 10 | .
Clc1cccc(Cl)c1CSc1nnc2ccccn12 | 22 | -5 | 4 | 5 | 6
OC[C@@H]1CN(Cc2ccc(Cl)cc2)C[C@H](n2cnc3c(N4CCCC4)ncnc32)O1 | . | . | -1 | . | .
O=C(COc1cc2oc(=O)c3c(c2cc1Cl)CCCC3)N1C[C@H]2C[C@@H](C1)c1cccc(=O)n1C2 | 19 | -60 | 0 | 60 | 7
CN(C)/C=C(/C#N)C(=O)c1cccc(Oc2ccc(C(C)(C)C)cc2)c1 | 4 | -71 | 29 | 71* | -20
COc1ccc(C)cc1NC(=O)NNC(=O)c1cc2ccccc2cc1O | 8 | -117 | 1 | 117* | -6
SMILES | HSF-1 act | SR-BI DiI-HDL act | Wnt bcat act | SR-BI DiI inh | MITF TRPM1 HTS
Cc1cccc(NC(=O)c2ccc(C)c(S(=O)(=O)N3CCOCC3)c2)n1 | . | -14 | 5 | 14 | 9
CCc1ccc(NC(=O)c2sccc2-n2cccc2)cc1 | 53* | -66 | 9 | 66 | 10
c1csc(-c2nnc(N3CCCCCC3)c3ccccc23)c1 | 20 | -46 | 8 | 46 | 4
C=CCOC(=O)COc1ccc2c3c(c(=O)oc2c1)CCCC3 | . | . | -1 | . | .
Cc1cc(NS(=O)(=O)c2ccc(NC(=O)/C=C/c3ccc(Br)cc3)cc2)no1 | -9 | -5 | -5 | 5 | -2
CN(C)CCN1C(=O)C(=O)/C(=C(/O)c2ccc3c(c2)OCCO3)C1c1ccccn1 (configuration not stated) | -7 | -1 | 37* | 1 | 0
CC(=O)N/N=C\c1cccc(OC/C=C/c2ccccc2)c1 | . | 13 | 18 | -13 | 16
OCCC1CN(Cc2nc(-c3ccccc3)cs2)CCN1C1CCCC1 (configuration not stated) | -28 | . | 34* | . | 7
N#Cc1ccc(-c2cccnc2)nc1SCC(=O)Nc1sc2c(c1C#N)CCC2 | 28 | -76 | -1 | 76* | 1
C=C(C)CNC(=S)Nc1nc2c(cc1C(=O)OCC)CCCC2 | 60* | 13 | 30 | -13 | 83*
O=C1NC(=O)C2(CCCc3ccc(N(CCO)CCO)cc32)N1 (configuration not stated) | . | . | 0 | . | .
